{
  "source": "ChEMBL document CHEMBL2346641",
  "about": "“Discovery of disubstituted piperidines and homopiperidines as potent dual NK1 receptor antagonists-serotonin reuptake transporter inhibitors for the treatment of depression” (Bioorg Med Chem, 2013)",
  "key": {"[1]": {"assay": "Ratio of drug level in brain to serum in gerbil at 30 mg/kg, ip after 36 mins", "format": "ADME, organism-based", "set-up": "dose 30 mg/kg, route intraperitoneal", "settings": "gerbillinae", "procedure,_shortened": "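Gerbils given single IP dose in 100% PEG-400 (0.1–30 mg/kg); brain and serum sampled 36 min post-dose, matching the interval from dosing to end of forced swim test. Drug concentrations (nM) measured in each matrix and brain-to-serum ratio calculated; mean of n = 3 with SD.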"}, "[2]": {"assay": "Drug uptake in gerbil brain at 30 mg/kg, ip after 36 mins", "format": "ADME, organism-based", "set-up": "dose 30 mg/kg, route intraperitoneal", "settings": "gerbillinae, read-out: Drug uptake", "procedure,_shortened": "(§1)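 Gerbils given IP doses as a solution in 100% PEG-400. Brain and serum sampled 36 min post-injection, covering the time from dosing to the end of the behavioral test. Values are means (n = 3) with SD.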"}, "[3]": {"assay": "Drug uptake in gerbil brain at 3 mg/kg, ip after 36 mins", "format": "ADME, organism-based", "set-up": "dose 3 mg/kg, route intraperitoneal", "settings": "gerbillinae, read-out: Drug uptake", "procedure,_shortened": "as §1"}, "[4]": {"assay": "Drug uptake in gerbil brain at 0.3 mg/kg, ip after 36 mins", "format": "ADME, organism-based", "set-up": "dose 0.3 mg/kg, route intraperitoneal", "settings": "gerbillinae, read-out: Drug uptake", "procedure,_shortened": "as §1"}, "[5]": {"assay": "Drug uptake in gerbil serum at 30 mg/kg, ip after 36 mins", "format": "ADME, organism-based", "set-up": "dose 30 mg/kg, route intraperitoneal", "settings": "gerbillinae, read-out: Drug uptake", "procedure,_shortened": "as §1"}, "[6]": {"assay": "Drug uptake in gerbil brain at 0.1 mg/kg, ip after 36 mins", "format": "ADME, organism-based", "set-up": "dose 0.1 mg/kg, route intraperitoneal", "settings": "gerbillinae, read-out: Drug uptake", "procedure,_shortened": "as §1"}, "[7]": {"assay": "Drug uptake in gerbil serum at 10 mg/kg, ip after 36 mins", "format": "ADME, organism-based", "set-up": "dose 10 mg/kg, route intraperitoneal", "settings": "gerbillinae, read-out: Drug uptake", "procedure,_shortened": "as §1"}, "[8]": {"assay": "Drug uptake in gerbil serum at 3 mg/kg, ip after 36 mins", "format": "ADME, organism-based", "set-up": "dose 3 mg/kg, route intraperitoneal", "settings": "gerbillinae, read-out: Drug uptake", "procedure,_shortened": "as §1"}, "[9]": {"tested_on": "Gerbillinae", "assay": "Antidepressant activity in gerbil assessed as decrease in immobility time at 10 to 30 mg/kg, ip administered for 30 mins prior to testing measured for 6 mins by forced swimming test", "format": "functional, organism-based"}, "[10]": {"tested_on": "Gerbillinae", "assay": "Antidepressant activity in gerbil assessed as decrease in immobility time at 0.3 to 3 mg/kg, ip administered for 30 mins prior to testing measured for 6 mins by forced swimming test", "format": "functional, organism-based"}, "[11]": {"biological_target": "T1, Substance-K receptor (Homo sapiens, UniProt P21452)", "T1 sequence (P21452 whole entry)": "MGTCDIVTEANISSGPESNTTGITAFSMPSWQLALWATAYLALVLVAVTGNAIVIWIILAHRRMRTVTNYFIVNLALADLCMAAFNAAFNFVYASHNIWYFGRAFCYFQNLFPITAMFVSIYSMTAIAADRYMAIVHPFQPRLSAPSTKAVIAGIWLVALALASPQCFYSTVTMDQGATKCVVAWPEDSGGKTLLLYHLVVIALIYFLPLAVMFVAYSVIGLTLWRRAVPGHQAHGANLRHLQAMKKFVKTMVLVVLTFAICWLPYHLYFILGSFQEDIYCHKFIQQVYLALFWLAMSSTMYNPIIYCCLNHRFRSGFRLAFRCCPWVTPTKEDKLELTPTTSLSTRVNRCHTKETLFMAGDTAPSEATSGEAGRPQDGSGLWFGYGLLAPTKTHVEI", "assay": "Inhibition of NK2 receptor (unknown origin)"}, "[12]": {"biological_target": "5-hydroxytryptamine receptor 2B (Homo sapiens, UniProt P41595)", "sequence (P41595 whole entry)": "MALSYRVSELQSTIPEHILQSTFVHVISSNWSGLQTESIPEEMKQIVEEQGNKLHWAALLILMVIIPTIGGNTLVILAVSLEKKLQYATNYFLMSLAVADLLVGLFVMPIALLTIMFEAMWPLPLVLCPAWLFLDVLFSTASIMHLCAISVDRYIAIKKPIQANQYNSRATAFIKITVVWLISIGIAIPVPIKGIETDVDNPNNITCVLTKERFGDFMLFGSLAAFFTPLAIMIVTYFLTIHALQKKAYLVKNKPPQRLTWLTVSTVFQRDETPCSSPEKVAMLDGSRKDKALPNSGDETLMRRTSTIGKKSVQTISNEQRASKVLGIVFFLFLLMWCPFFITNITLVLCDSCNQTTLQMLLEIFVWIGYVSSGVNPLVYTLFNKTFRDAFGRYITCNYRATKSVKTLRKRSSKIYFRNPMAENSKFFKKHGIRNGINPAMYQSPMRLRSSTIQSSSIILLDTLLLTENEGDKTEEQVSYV", "assay": "Inhibition of 5HT2B receptor (unknown origin)"}, "[13]": {"biological_target": "Histamine H1 receptor (Homo sapiens) (UniProt P35367)", "sequence (P35367 whole entry)": "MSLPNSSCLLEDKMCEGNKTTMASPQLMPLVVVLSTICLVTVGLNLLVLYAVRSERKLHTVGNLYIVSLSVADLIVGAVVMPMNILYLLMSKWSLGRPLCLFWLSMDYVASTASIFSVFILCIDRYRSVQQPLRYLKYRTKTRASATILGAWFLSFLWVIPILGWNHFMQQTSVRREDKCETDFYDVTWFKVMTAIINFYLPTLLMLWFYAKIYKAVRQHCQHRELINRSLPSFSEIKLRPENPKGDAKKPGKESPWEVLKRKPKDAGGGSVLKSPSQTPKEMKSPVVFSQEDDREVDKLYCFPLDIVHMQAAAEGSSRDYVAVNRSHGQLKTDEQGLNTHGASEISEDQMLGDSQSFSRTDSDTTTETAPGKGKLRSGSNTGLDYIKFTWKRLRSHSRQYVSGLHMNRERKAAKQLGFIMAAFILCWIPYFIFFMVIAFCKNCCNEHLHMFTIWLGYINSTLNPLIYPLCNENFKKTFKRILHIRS", "assay": "Inhibition of histamine H1 receptor (unknown origin) at 10 uM", "procedure,_shortened": "(§2)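 Screened at 10 µM in a commercial panel of over 70 receptors. Significance threshold set at ≥50% inhibition.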"}, "[14]": {"biological_target": "Sodium-dependent dopamine transporter (Homo sapiens, UniProt Q01959)", "sequence (Q01959 whole entry)": "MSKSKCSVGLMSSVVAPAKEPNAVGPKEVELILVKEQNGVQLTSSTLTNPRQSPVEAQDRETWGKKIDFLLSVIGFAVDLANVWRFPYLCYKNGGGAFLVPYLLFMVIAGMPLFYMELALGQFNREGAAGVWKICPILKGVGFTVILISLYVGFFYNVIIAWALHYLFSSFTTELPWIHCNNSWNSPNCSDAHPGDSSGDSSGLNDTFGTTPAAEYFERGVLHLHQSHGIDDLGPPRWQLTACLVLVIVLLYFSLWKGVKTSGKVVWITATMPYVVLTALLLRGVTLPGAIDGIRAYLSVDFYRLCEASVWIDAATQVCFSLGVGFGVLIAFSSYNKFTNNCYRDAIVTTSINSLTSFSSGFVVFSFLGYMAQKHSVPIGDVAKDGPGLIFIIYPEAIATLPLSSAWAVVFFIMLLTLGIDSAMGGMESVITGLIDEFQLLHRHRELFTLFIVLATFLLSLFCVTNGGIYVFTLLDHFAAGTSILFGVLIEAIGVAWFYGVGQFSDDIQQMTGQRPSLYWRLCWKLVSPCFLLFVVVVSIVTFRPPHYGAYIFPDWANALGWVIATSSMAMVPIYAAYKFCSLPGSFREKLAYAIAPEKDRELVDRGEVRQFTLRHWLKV", "assay": "Inhibition of DAT (unknown origin) at 10 uM", "procedure,_shortened": "as §2"}},
  "note": "The source made the active and inactive calls.",
  "data": [
    {"molecule": "FC(F)(F)c1cc(COCC2(c3ccccc3)CCNCC2)cc(C(F)(F)F)c1", "values": [
      {"measurement": "Kp at 0.6 h", "setting": "[1]", "result": 2.3},
      {"measurement": "concentration at 0.6 h", "setting": "[2]", "result": 7300, "unit": "nM"},
      {"measurement": "concentration at 0.6 h", "setting": "[3]", "result": 880, "unit": "nM"},
      {"measurement": "concentration at 0.6 h", "setting": "[4]", "result": 44, "unit": "nM"},
      {"measurement": "concentration at 0.6 h", "setting": "[5]", "result": 2300, "unit": "nM"},
      {"measurement": "concentration at 0.6 h", "setting": "[6]", "result": 8.8, "unit": "nM"},
      {"measurement": "concentration at 0.6 h", "setting": "[7]", "result": 730, "unit": "nM"},
      {"measurement": "concentration at 0.6 h", "setting": "[8]", "result": 210, "unit": "nM"},
      {"measurement": "Activity", "setting": "[9]", "result": "inactive"},
      {"measurement": "Activity", "setting": "[10]", "result": "Active"},
      {"measurement": "IC50", "setting": "[11]", "result": "> 1000", "unit": "nM"},
      {"measurement": "IC50", "setting": "[12]", "result": "> 1000", "unit": "nM"},
      {"measurement": "inhibition", "setting": "[13]", "result": "Active"},
      {"measurement": "inhibition", "setting": "[14]", "result": "Active"}
    ]}
  ]
}
